Laboratory results as given in PMC9302689 (British Journal of Clinical Pharmacology, 2022).

Test system: healthy male subjects
Assay: Pharmaco-EEG
Format: in vivo, human
Conditions: 12-hour post-dose period
In short: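 Continuous EEG was recorded from 21 electrodes placed by the 10–20 system, with mastoid electrodes replacing the earlobe ones. Recordings followed IPEG guidelines, twice pre-dose and at 0.5–10 h post-dose. Power spectra for Fz-Cz and Pz-O derivations were split into bands to give total band power (μV). Values were ln-transformed, analysed by MMRM over 12 h against pooled placebo, and back-transformed.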

CN1CCC23CCCCC2C1Cc1ccc(C(N)=O)cc13 (stereo not drawn) [ALKS 7119, (9α, 13α)‐17‐methylmorphinan‐3‐carboxamide]
Theta-power Pz-Oz, LSM CFB (75 mg single oral dose): 0.12 Hz | Theta-power Pz-Oz, estimate of difference compared to placebo (75 mg single oral dose): 0.05 [−0.20, 0.28] P = .69 Hz | Alpha-power Fz-Cz, LSM CFB (100 mg single oral dose): 0.06 Hz | Alpha-power Pz-Oz, LSM CFB (100 mg single oral dose): 0.12 Hz | Alpha-power Pz-Oz, estimate of difference compared to placebo (100 mg single oral dose): 0.02 [−0.23, 0.28] P = .85 Hz | Beta-power Fz-Cz, LSM CFB (100 mg single oral dose): 0.08 Hz | Beta-power Fz-Cz, estimate of difference compared to placebo (100 mg single oral dose): −0.03 [−0.25, 0.19] P = .77 Hz | Beta-power Pz-Oz, LSM CFB (100 mg single oral dose): 0.25 Hz | Beta-power Pz-Oz, estimate of difference compared to placebo (100 mg single oral dose): 0.12 [−0.07, 0.32] P = .22 Hz | Delta-power Fz-Cz, LSM CFB (100 mg single oral dose): −0.03 Hz | Delta-power Fz-Cz, estimate of difference compared to placebo (100 mg single oral dose): −0.13 [−0.34, 0.08] P = .22 Hz | Delta-power Pz-Oz, LSM CFB (100 mg single oral dose): 0.08 Hz | Delta-power Pz-Oz, estimate of difference compared to placebo (100 mg single oral dose): 0.02 [−0.21, 0.25] P = .89 Hz | Gamma-power Fz-Cz, LSM CFB (100 mg single oral dose): 0.1 Hz | Gamma-power Fz-Cz, estimate of difference compared to placebo (100 mg single oral dose): <−0.01 [−0.20, 0.21] P = .99 Hz | Gamma-power Pz-Oz, LSM CFB (100 mg single oral dose): 0.27 Hz | Gamma-power Pz-Oz, estimate of difference compared to placebo (100 mg single oral dose): 0.06 [−0.19, 0.32] P = .63 Hz | Theta-power Fz-Cz, LSM CFB (100 mg single oral dose): 0.03 Hz | Theta-power Fz-Cz, estimate of difference compared to placebo (100 mg single oral dose): −0.04 [−0.27, 0.19] P = .72 Hz | Theta-power Pz-Oz, LSM CFB (100 mg single oral dose): 0.14 Hz | Theta-power Pz-Oz, estimate of difference compared to placebo (100 mg single oral dose): 0.08 [−0.16, 0.30] P = .56 Hz | Alpha-power Fz-Cz, LSM CFB (125 mg single oral dose): 0.05 Hz | Alpha-power Fz-Cz, estimate of difference compared to placebo (125 mg single oral dose): −0.17 [−1.24,‐.89] P = .75 Hz | Alpha-power Pz-Oz, LSM CFB (125 mg single oral dose): 0.11 Hz | Alpha-power Pz-Oz, estimate of difference compared to placebo (125 mg single oral dose): 0.01 [−0.25, 0.27] P = .93 Hz | Beta-power Fz-Cz, LSM CFB (125 mg single oral dose): 0.12 Hz | Beta-power Fz-Cz, estimate of difference compared to placebo (125 mg single oral dose): 0.01 [−0.21, 0.23] P = .93 Hz | Beta-power Pz-Oz, LSM CFB (125 mg single oral dose): 0.14 Hz | Beta-power Pz-Oz, estimate of difference compared to placebo (125 mg single oral dose): 0.02 [−0.18, 0.22] P = .87 Hz | Delta-power Fz-Cz, LSM CFB (125 mg single oral dose): 0.09 Hz | Delta-power Fz-Cz, estimate of difference compared to placebo (125 mg single oral dose): −0.01 [0.22, 0.20] P = .90 Hz | Delta-power Pz-Oz, LSM CFB (125 mg single oral dose): 0.22 Hz | Delta-power Pz-Oz, estimate of difference compared to placebo (125 mg single oral dose): 0.15 [−0.08, 0.39] P = .19 Hz | Gamma-power Fz-Cz, LSM CFB (125 mg single oral dose): 0.12 Hz | Gamma-power Fz-Cz, estimate of difference compared to placebo (125 mg single oral dose): 0.02 [−0.18, 0.22] P = .85 Hz | Gamma-power Pz-Oz, LSM CFB (125 mg single oral dose): 0.12 Hz | Gamma-power Pz-Oz, estimate of difference compared to placebo (125 mg single oral dose): −0.09 [−0.35, 0.17] P = .49 Hz | Theta-power Fz-Cz, LSM CFB (125 mg single oral dose): 0.1 Hz | Theta-power Fz-Cz, estimate of difference compared to placebo (125 mg single oral dose): 0.03 [−0.20, 0.25] P = .82 Hz | Theta-power Pz-Oz, LSM CFB (125 mg single oral dose): 0.15 Hz | Theta-power Pz-Oz, estimate of difference compared to placebo (125 mg single oral dose): 0.08 [−0.15, 0.31] P = .50 Hz | Alpha-power Fz-Cz, LSM CFB (150 mg single oral dose): 0.15 Hz | Alpha-power Pz-Oz, LSM CFB (150 mg single oral dose): −0.07 Hz | Alpha-power Pz-Oz, estimate of difference compared to placebo (150 mg single oral dose): −0.17 [−0.43, 0.09] P = .19 Hz | Beta-power Fz-Cz, LSM CFB (150 mg single oral dose): 0.11 Hz | Beta-power Fz-Cz, estimate of difference compared to placebo (150 mg single oral dose): −0.01 [−0.22, 0.22] P = .97 Hz | Beta-power Pz-Oz, LSM CFB (150 mg single oral dose): −0.07 Hz | Beta-power Pz-Oz, estimate of difference compared to placebo (150 mg single oral dose): −0.19 [−0.39, 0.01] P = .06 Hz | Delta-power Fz-Cz, LSM CFB (150 mg single oral dose): −0.08 Hz | Delta-power Fz-Cz, estimate of difference compared to placebo (150 mg single oral dose): −0.19 [−0.41, 0.03] P = .08 Hz | Delta-power Pz-Oz, LSM CFB (150 mg single oral dose): 0.02 Hz | Delta-power Pz-Oz, estimate of difference compared to placebo (150 mg single oral dose): −0.04 [−0.27, 0.19] P = .71 Hz | Gamma-power Fz-Cz, LSM CFB (150 mg single oral dose): 0.14 Hz | Gamma-power Fz-Cz, estimate of difference compared to placebo (150 mg single oral dose): 0.04 [−0.16, 0.24] P = .71 Hz | Gamma-power Pz-Oz, LSM CFB (150 mg single oral dose): 0.09 Hz | Gamma-power Pz-Oz, estimate of difference compared to placebo (150 mg single oral dose): −0.12 [−0.37, 0.14] P = .37 Hz | Theta-power Fz-Cz, LSM CFB (150 mg single oral dose): 0 Hz | Theta-power Fz-Cz, estimate of difference compared to placebo (150 mg single oral dose): −0.07 [−0.31, 0.16] P = .54 Hz | Theta-power Pz-Oz, LSM CFB (150 mg single oral dose): 0 Hz | Theta-power Pz-Oz, estimate of difference compared to placebo (150 mg single oral dose): −0.07 [−0.31, 0.16] P = .53 Hz | Alpha-power Fz-Cz, LSM CFB (175 mg single oral dose): 0.02 Hz | Alpha-power Fz-Cz, estimate of difference compared to placebo (175 mg single oral dose): −0.15 [−1.19, 0.9] P = .78 Hz | Alpha-power Pz-Oz, LSM CFB (175 mg single oral dose): −0.02 Hz | Alpha-power Pz-Oz, estimate of difference compared to placebo (175 mg single oral dose): −0.12 [−0.37, 0.14] P = .36 Hz | Beta-power Fz-Cz, LSM CFB (175 mg single oral dose): 0.08 Hz | Beta-power Fz-Cz, estimate of difference compared to placebo (175 mg single oral dose): −0.04 [−0.26, 0.18] P = .73 Hz | Beta-power Pz-Oz, LSM CFB (175 mg single oral dose): 0.01 Hz | Beta-power Pz-Oz, estimate of difference compared to placebo (175 mg single oral dose): −0.12 [−0.32, 0.08] P = .24 Hz | Delta-power Fz-Cz, LSM CFB (175 mg single oral dose): 0.09 Hz | Delta-power Fz-Cz, estimate of difference compared to placebo (175 mg single oral dose): −0.01 [−0.23, 0.20] P = .91 Hz | Delta-power Pz-Oz, LSM CFB (175 mg single oral dose): −0.07 Hz | Delta-power Pz-Oz, estimate of difference compared to placebo (175 mg single oral dose): −0.13 [−0.36, 0.11] P = .26 Hz | Gamma-power Fz-Cz, LSM CFB (175 mg single oral dose): 0.16 Hz | Gamma-power Fz-Cz, estimate of difference compared to placebo (175 mg single oral dose): 0.06 [−0.14, 0.26] P = .57 Hz | Gamma-power Pz-Oz, LSM CFB (175 mg single oral dose): 0.03 Hz | Gamma-power Pz-Oz, estimate of difference compared to placebo (175 mg single oral dose): −0.18 [−0.43, 0.08] P = .17 Hz | Theta-power Fz-Cz, LSM CFB (175 mg single oral dose): 0.08 Hz | Theta-power Pz-Oz, LSM CFB (175 mg single oral dose): −0.07 Hz | Theta-power Pz-Oz, estimate of difference compared to placebo (175 mg single oral dose): −0.14 [−0.37, 0.10] P = .25 Hz | Alpha-power Fz-Cz, LSM CFB (200 mg single oral dose): 0.01 Hz | Alpha-power Fz-Cz, estimate of difference compared to placebo (200 mg single oral dose): −0.28 [−1.39, 0.82] P = .61 Hz | Alpha-power Pz-Oz, LSM CFB (200 mg single oral dose): 0.24 Hz | Alpha-power Pz-Oz, estimate of difference compared to placebo (200 mg single oral dose): 0.14 [−0.11, 0.40] P = .27 Hz | Beta-power Fz-Cz, LSM CFB (200 mg single oral dose): 0.07 Hz | Beta-power Fz-Cz, estimate of difference compared to placebo (200 mg single oral dose): −0.05 [−0.27, 0.17] P = .67 Hz | Beta-power Pz-Oz, LSM CFB (200 mg single oral dose): 0.2 Hz | Beta-power Pz-Oz, estimate of difference compared to placebo (200 mg single oral dose): 0.07 [−0.12, 0.27] P = .46 Hz | Delta-power Fz-Cz, LSM CFB (200 mg single oral dose): 0.02 Hz | Delta-power Fz-Cz, estimate of difference compared to placebo (200 mg single oral dose): −0.08 [−0.29, 0.13] P = .45 Hz | Delta-power Pz-Oz, LSM CFB (200 mg single oral dose): 0.26 Hz | Delta-power Pz-Oz, estimate of difference compared to placebo (200 mg single oral dose): 0.20 [−0.04, 0.43] P = .10 Hz | Gamma-power Fz-Cz, LSM CFB (200 mg single oral dose): 0.21 Hz | Gamma-power Fz-Cz, estimate of difference compared to placebo (200 mg single oral dose): 0.11 [−0.09, 0.31] P = .29 Hz | Gamma-power Pz-Oz, LSM CFB (200 mg single oral dose): 0.31 Hz | Gamma-power Pz-Oz, estimate of difference compared to placebo (200 mg single oral dose): 0.11 [−0.15, 0.36] P = .40 Hz | Theta-power Fz-Cz, LSM CFB (200 mg single oral dose): 0.07 Hz | Theta-power Pz-Oz, LSM CFB (200 mg single oral dose): 0.25 Hz | Theta-power Pz-Oz, estimate of difference compared to placebo (200 mg single oral dose): 0.18 [−0.05, 0.41] P = .13 Hz
